# Test results from ChEMBL document CHEMBL1155429, “Discovery of a biaryl cyclohexene carboxylic acid (MK-6892): a potent and selective high affinity niacin receptor full agonist with reduced flushing profiles in animals as a preclinical candidate” (J Med Chem, 2010).
# Active and inactive are the calls of the source.
# Legend:
# [1] = target: Hydroxycarboxylic acid receptor 3 (Homo sapiens) (UniProt P49019); assay: Binding affinity to GPR109B
# [2] = organism: Canis lupus familiaris; assay: (§1) Agonist activity at dog nicotinic acid receptor by [35S]GTPgammaS binding assay; type: functional
# How it was run: (§2)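 [35S]GTPγS exchange functional assay on membranes from cells expressing the dog NA receptor; full agonism judged relative to NA; EC50 determined.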
# [3] = target: Hydroxycarboxylic acid receptor 1 (Homo sapiens) (UniProt Q9BXC0); assay: Binding affinity to GPR81
# [4] = tested on: Rattus norvegicus; assay: Antilipolytic activity in po dosed rat assessed as reduction plasma free fatty acids levels
# [5] = tested on: Mus musculus; assay: Antilipolytic activity in wild-type C57BL/6 mouse assessed as reduction plasma free fatty acids levels at 100 mg/kg, po after 15 mins; type: functional; set-up: scale not given: the % may be the effect or the level left
# How it was run: (§3)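 Fed wild-type or NA receptor null mice on C57Bl/6 background dosed orally at 100 mpk; blood drawn 15 min postdose for plasma FFA and compound blood level; n = 8/group.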
# [6] = tested on: Canis familiaris; assay: Antilipolytic activity in po dosed dog assessed as drug concentration causing maximum reduction plasma free fatty acids levels; type: functional, Canis lupus familiaris
# How it was run: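 Dose-based dog measure: dose producing maximal plasma FFA suppression after oral dosing in fasted conscious dogs, read from oral dose-ranging FFA data.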
# [7] = tested on: Mus musculus; assay: Antilipolytic activity in NA-receptor null C57BL/6 mouse assessed as reduction plasma free fatty acids levels at 100 mg/kg, po after 15 mins; type: functional, organism-based; set-up: dose 100 mg/kg; how it was run: as §3
# [8] = tested on: Canis familiaris; assay: Antilipolytic activity in po dosed dog assessed as reduction plasma free fatty acids levels; conditions: Canis lupus familiaris
# [9] = tested on: Rattus norvegicus; assay: Toxicity in ip dosed rat assessed as induction of induction of flushing-mediated vasodilation in ears by laser doppler flowmetry; type: functional
# [10] = Toxicity in po dosed dog assessed as Cmax at which threshold dose of vasodilation occurs in ears by spectrocolorimetry; type: organism-based, Canis lupus familiaris; conditions: in vivo, read-out: Activity
# How it was run: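 Oral dosing in conscious dogs; Cmax(TDV) = average maximal blood compound level at the threshold dose for vasodilation, which was assessed by ear spectrocolorimetry.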
# [11] = tested on: Canis familiaris; assay: Toxicity in po dosed dog assessed as threshold dose at which induction of flushing-mediated-vasodilation occurs in ears by spectrocolorimetry; type: functional, Canis lupus familiaris
# How it was run: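 Conscious dogs dosed orally; flushing scored by ear spectrocolorimetry plus vocal and physical agitation; threshold dose = dose causing vasodilation in a subset of animals.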
# [12] = Volume of distribution in dog at 1.0 mg/kg, iv or 2 mg/kg, po; type: ADME, organism-based, Canis lupus familiaris; conditions: in vivo
# How it was run: (§4)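 PK: iv 1.0 mpk in DMSO/Tween-80/water (5:10:85) for rats, EtOH/PEG400/water (10:40:50) for dogs and monkeys; oral 2 mpk in 0.5% methylcellulose for rats and dogs.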
# [13] = Half life in dog at 1.0 mg/kg, iv or 2 mg/kg, po; type: ADME, organism-based, Canis lupus familiaris; conditions: in vivo; how it was run: as §4
# [14] = Clearance in dog at 1.0 mg/kg, iv or 2 mg/kg, po; type: ADME, organism-based, Canis lupus familiaris; conditions: in vivo; how it was run: as §4
# [15] = Clearance in rat at 1.0 mg/kg, iv or 2 mg/kg, po; type: ADME, organism-based; conditions: in vivo; how it was run: as §4
# [16] = (§5) Volume of distribution in rat at 1.0 mg/kg, iv or 2 mg/kg, po; type: ADME, organism-based; conditions: in vivo; how it was run: as §4
# [17] = (§6) Half life in rat at 1.0 mg/kg, iv or 2 mg/kg, po; type: ADME, organism-based; conditions: in vivo; how it was run: as §4
# [18] = (§7) Bioavailability in rat at 1.0 mg/kg, iv or 2 mg/kg, po; type: ADME, organism-based; conditions: in vivo; how it was run: as §4
# [19] = Bioavailability in dog at 1.0 mg/kg, iv or 2 mg/kg, po; type: ADME, organism-based, Canis lupus familiaris; conditions: in vivo; how it was run: as §4
# [20] = target: T1, Cytochrome P450 2C8 (Homo sapiens, UniProt P10632); assay: Inhibition of CYP2C8; type: ADME
# T1 sequence (P10632 whole entry): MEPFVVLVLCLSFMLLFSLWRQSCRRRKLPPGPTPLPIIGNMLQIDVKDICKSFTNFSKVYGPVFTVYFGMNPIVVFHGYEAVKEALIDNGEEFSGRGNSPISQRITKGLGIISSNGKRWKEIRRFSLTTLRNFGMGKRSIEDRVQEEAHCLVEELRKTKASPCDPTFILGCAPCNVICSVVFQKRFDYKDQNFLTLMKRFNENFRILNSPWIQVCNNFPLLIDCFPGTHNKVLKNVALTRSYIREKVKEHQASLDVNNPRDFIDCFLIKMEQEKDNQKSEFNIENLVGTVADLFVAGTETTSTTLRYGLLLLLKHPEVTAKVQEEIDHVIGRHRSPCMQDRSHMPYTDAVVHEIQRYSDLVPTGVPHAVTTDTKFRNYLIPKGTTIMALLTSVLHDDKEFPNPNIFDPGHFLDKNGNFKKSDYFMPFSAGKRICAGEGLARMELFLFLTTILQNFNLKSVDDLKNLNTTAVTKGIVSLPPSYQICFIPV
# How it was run: (§8)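 CYP2C8, 2D6 and 3A4 inhibition measured as IC50.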
# [21] = tested on: Canis familiaris; assay: Antilipolytic activity in dog assessed as reduction plasma free fatty acids levels at 100 mg/kg, po; type: functional, Canis lupus familiaris; set-up: scale not given: the % may be the effect or the level left
# How it was run: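 Fasted conscious dogs dosed orally; plasma FFA followed over time relative to baseline; n = 3-7 per group.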
# [22] = Volume of distribution in rhesus monkey at 1.0 mg/kg, iv or 2 mg/kg, po; type: ADME, organism-based, Macaca mulatta; conditions: in vivo; how it was run: as §4
# [23] = target: Cytochrome P450 2C9 (Homo sapiens, UniProt P11712); assay: Inhibition of CYP2C9; type: ADME
# [24] = tested on: Rattus norvegicus; assay: Toxicity in rat assessed as induction of flushing-mediated vasodilation in ears at 100 mg/kg, sc by laser doppler flowmetry; conditions: in vivo
# [25] = Bioavailability in rhesus monkey at 1.0 mg/kg, iv or 2 mg/kg, po; type: ADME, organism-based, Macaca mulatta; conditions: in vivo; how it was run: as §4
# [26] = Bioavailability in mouse at 1.0 mg/kg, iv or 2 mg/kg, po; type: ADME, organism-based; conditions: in vivo
# [27] = tested on: Rattus norvegicus; assay: Antilipolytic activity in rat assessed as reduction plasma free fatty acids levels at 100 mg/kg, po; type: functional; set-up: scale not given: the % may be the effect or the level left
# How it was run: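 Conscious rats dosed orally, dose range 1–100 mpk; plasma FFA measured over 4 h and expressed relative to t = 0 level; n ≥ 5 per group.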
# [28] = Volume of distribution in mouse at 1.0 mg/kg, iv or 2 mg/kg, po; type: ADME, organism-based; conditions: in vivo
# [29] = as §1; type: functional, Canis lupus familiaris; how it was run: as §2
# [30] = Clearance in mouse at 1.0 mg/kg, iv or 2 mg/kg, po; type: ADME, organism-based; conditions: in vivo
# [31] = tested on: Rattus norvegicus; assay: Plasma concentration in rat at 100 mg/kg, ip; type: ADME, organism-based; set-up: dose 100 mg/kg, route intraperitoneal; conditions: in vivo
# [32] = Half life in mouse at 1.0 mg/kg, iv or 2 mg/kg, po; type: ADME, organism-based; conditions: in vivo
# [33] = target: Cytochrome P450 2D6 (Homo sapiens, UniProt P10635); assay: Inhibition of CYP2D6; type: ADME; how it was run: as §8
# [34] = Half life in rhesus monkey at 1.0 mg/kg, iv or 2 mg/kg, po; type: ADME, organism-based, Macaca mulatta; conditions: in vivo; how it was run: as §4
# [35] = Drug level in wild-type C57BL/6 mouse blood at 100 mg/kg, po after 15 mins; type: ADME, organism-based; set-up: dose 100 mg/kg, route oral; how it was run: as §3
# [36] = Drug level in NA-receptor null C57BL/6 mouse blood at 100 mg/kg, po after 15 mins; type: ADME, organism-based; set-up: dose 100 mg/kg, route oral; how it was run: as §3
# [37] = Clearance in rhesus monkey at 1.0 mg/kg, iv or 2 mg/kg, po; type: ADME, organism-based, Macaca mulatta; conditions: in vivo; how it was run: as §4
# [38] = tested on: Rattus norvegicus; assay: Toxicity in rat assessed as induction of induction of flushing-mediated vasodilation in ears at 100 mg/kg, sc by laser doppler flowmetry; type: functional, organism-based; set-up: dose 100 mg/kg
# How it was run: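 Anesthetized rats dosed subcutaneously in a dose-ranging study; ear blood perfusion monitored by laser Doppler flowmetry; n ≥ 5 per group.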
# [39] = tested on: Rattus norvegicus; assay: Toxicity in rat assessed as flushing-mediated vasodilation at 100 mg/kg, ip by laser doppler flowmetry; type: functional, organism-based; set-up: dose 100 mg/kg
# [40] = tested on: Rattus norvegicus; assay: as §5; type: ADME, organism-based; conditions: in vivo; how it was run: as §4
# [41] = tested on: Rattus norvegicus; assay: as §6; type: ADME, organism-based; conditions: in vivo; how it was run: as §4
# [42] = tested on: Rattus norvegicus; assay: as §7; type: ADME, organism-based; conditions: in vivo; how it was run: as §4
# Chain of Hydroxycarboxylic acid receptor 1 (Homo sapiens) (Q9BXC0 whole entry): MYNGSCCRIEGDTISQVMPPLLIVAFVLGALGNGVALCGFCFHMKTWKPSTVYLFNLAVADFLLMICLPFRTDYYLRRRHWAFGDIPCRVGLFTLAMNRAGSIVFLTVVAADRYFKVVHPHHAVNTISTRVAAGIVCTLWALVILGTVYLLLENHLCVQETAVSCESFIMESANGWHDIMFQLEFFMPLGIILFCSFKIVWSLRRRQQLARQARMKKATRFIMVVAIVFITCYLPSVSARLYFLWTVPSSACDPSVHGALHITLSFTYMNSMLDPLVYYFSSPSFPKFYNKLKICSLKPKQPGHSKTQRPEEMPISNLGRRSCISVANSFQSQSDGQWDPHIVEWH
# Chain of Hydroxycarboxylic acid receptor 3 (Homo sapiens) (P49019 whole entry): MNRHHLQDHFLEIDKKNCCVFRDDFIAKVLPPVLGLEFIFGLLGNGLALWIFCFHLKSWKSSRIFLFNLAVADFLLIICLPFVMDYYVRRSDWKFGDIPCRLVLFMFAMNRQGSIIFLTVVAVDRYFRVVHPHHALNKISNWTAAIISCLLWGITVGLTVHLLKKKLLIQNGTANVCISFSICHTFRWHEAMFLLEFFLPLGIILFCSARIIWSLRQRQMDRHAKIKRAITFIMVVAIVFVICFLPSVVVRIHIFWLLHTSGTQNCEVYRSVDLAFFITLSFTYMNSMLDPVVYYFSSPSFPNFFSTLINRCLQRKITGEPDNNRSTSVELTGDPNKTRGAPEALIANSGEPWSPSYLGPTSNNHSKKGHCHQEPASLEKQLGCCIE
# Chain of Cytochrome P450 2D6 (P10635 whole entry): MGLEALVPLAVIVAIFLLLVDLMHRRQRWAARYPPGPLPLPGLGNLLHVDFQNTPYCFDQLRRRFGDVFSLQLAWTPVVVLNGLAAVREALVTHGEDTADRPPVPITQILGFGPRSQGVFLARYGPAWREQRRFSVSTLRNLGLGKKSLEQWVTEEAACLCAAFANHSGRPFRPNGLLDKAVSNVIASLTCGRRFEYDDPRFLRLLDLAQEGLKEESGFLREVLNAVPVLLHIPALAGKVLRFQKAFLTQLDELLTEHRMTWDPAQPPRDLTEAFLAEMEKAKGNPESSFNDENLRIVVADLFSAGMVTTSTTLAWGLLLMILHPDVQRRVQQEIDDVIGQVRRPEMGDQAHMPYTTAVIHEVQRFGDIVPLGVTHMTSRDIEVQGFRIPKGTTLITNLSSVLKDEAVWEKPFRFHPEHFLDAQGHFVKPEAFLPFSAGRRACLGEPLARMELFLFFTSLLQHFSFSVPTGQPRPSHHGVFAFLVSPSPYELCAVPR
# Chain of Cytochrome P450 2C9 (P11712 whole entry): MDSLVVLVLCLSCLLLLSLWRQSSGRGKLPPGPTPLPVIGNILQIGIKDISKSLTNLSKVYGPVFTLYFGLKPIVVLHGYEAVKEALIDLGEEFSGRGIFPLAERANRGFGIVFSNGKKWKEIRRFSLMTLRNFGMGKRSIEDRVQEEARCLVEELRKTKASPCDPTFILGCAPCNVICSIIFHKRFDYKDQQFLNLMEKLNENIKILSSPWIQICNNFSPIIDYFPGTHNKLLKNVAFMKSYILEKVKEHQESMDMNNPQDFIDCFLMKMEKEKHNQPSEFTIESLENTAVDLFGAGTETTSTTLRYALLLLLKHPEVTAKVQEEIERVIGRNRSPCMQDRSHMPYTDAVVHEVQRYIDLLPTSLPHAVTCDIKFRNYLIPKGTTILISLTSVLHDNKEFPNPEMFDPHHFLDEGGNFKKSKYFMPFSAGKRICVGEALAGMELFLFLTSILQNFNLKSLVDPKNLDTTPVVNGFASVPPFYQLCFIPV
compound,measurement,setting,value
O=C(CCc1nc(-c2ccc(O)cn2)no1)Nc1ccccc1C(=O)O,Activity,[1],inactive
same,Activity,[2],Active
same,Activity,[3],inactive
O=C(O)c1cccnc1 [NIACIN],EC50,[4],2.2 µM
same,Activity,[5],43%
same,Activity,[6],6 mg/kg
same,Activity,[7],inactive
same,EC50,[8],2.7 µM
same,Activity,[9],9.4 µM
same,Cmax,[10],14.6 µM
same,Activity,[11],3 mg/kg
O=C(CCc1nc(-c2ccc(O)cn2)no1)NC1=C(C(=O)O)CCCC1,Activity,[1],inactive
same,Vd,[12],0.18 L/kg
same,half-life,[13],2.1 h
same,clearance,[14],1.3 mL/min/kg
same,clearance,[15],2 mL/min/kg
same,Vd,[16],0.11 L/kg
same,half-life,[17],2 h
same,bioavailability,[18],22%
same,Activity,[2],Active
same,Activity,[3],inactive
same,bioavailability,[19],33%
CC(C)(Cc1nc(-c2ccc(O)cn2)no1)C(=O)NC1=C(C(=O)O)CCCC1,IC50,[20],> 100 µM
same,Activity,[1],inactive
same,Vd,[12],0.27 L/kg
same,EC50,[4],67 µM
same,Activity,[21],85%
same,Vd,[22],0.08 L/kg
same,half-life,[13],7.6 h
same,IC50,[23],39 µM
same,Activity,[24],Toxic
same,clearance,[14],1.8 mL/min/kg
same,clearance,[15],0.4 mL/min/kg
same,bioavailability,[25],14%
same,bioavailability,[26],45%
same,Activity,[27],85%
same,Vd,[28],0.2 L/kg
same,Vd,[16],0.15 L/kg
same,half-life,[17],4.3 h
same,Activity,[5],36%
same,bioavailability,[18],24%
same,Activity,[6],10 mg/kg
same,EC50,[29],1.3 µM
same,clearance,[30],1.3 mL/min/kg
same,Activity,[7],inactive
same,concentration,[31],555 µM
same,Activity,[3],inactive
same,half-life,[32],6.4 h
same,EC50,[8],16.5 µM
same,IC50,[33],> 100 µM
same,Activity,[9],560 µM
same,half-life,[34],4.9 h
same,Cmax,[10],182 µM
same,concentration at 0.25 h,[35],229 µM
same,concentration at 0.25 h,[36],148 µM
same,Activity,[11],100 mg/kg
same,clearance,[37],0.4 mL/min/kg
same,Activity,[38],Toxic
same,Activity,[39],Toxic
same,bioavailability,[19],90%
"CC(Cc1nc(-c2ccc(O)cn2)no1)C(=O)NC1=C(C(=O)O)CCCC1 (single isomer, unassigned) [listing 1 of 2 here]",Activity,[1],inactive
same,Activity,[2],Active
same,Activity,[3],inactive
"CC(Cc1nc(-c2ccc(O)cn2)no1)C(=O)NC1=C(C(=O)O)CCCC1 (single isomer, unassigned; enantiomer B) [listing 1 of 2 here]",Vd,[40],0.25 L/kg
same,t1/2,[41],4.1 h
same,F,[42],23%
"CC(Cc1nc(-c2ccc(O)cn2)no1)C(=O)NC1=C(C(=O)O)CCCC1 (single isomer, unassigned) [listing 2 of 2 here]",clearance,[15],1.1 mL/min/kg
same,Vd,[16],0.21 L/kg
same,half-life,[17],3.6 h
same,bioavailability,[18],19%
"CC(Cc1nc(-c2ccc(O)cn2)no1)C(=O)NC1=C(C(=O)O)CCCC1 (single isomer, unassigned; enantiomer B) [listing 2 of 2 here]",Activity,[1],inactive
same,Activity,[2],Active
same,Activity,[3],inactive
